Source: ChEMBL document CHEMBL4725348, “Rational Design and Evaluation of 6-(Pyrimidin-2-ylamino)-3,4-dihydroquinoxalin-2(1H)-ones as Polypharmacological Inhibitors of BET and Kinases” (J Med Chem, 2020)
pIC50: −log10 of the molar value.

What was measured:
[1] = Half life in ICR mouse at 3 mg/kg, ip and measured up to 24 hrs by TQ-S triple quadrupole mass spectrometric method; assay type: ADME, organism-based; conditions: in vivo
Outline: (§1)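 Male ICR mice (20 - 22 g, n = 3) dosed intraperitoneally, compound at 1 mg/mL in 1%DMSO/0.5%HPMC (5/95, v/v). EDTA plasma collected 0.25–24 h. 10 µL plasma treated with methanol:acetonitrile (1:1) containing internal standard, then centrifuged. LC-MS/MS on C18 UPLC. Parameters derived from composite mean plasma concentration-time data; Cmax is the maximum observed concentration and Tmax the time it is reached.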

[2] = biological target: T1, Cyclin-dependent kinase 2 (Homo sapiens, UniProt P24941); assay: Inhibition of human CDK2 by kinome scan method
[3] = biological target: Cyclin-dependent kinase 1 (Homo sapiens) (UniProt P06493); assay: Inhibition of human CDK1 at 1 uM by kinome scan method relative to control
Chain of Cyclin-dependent kinase 1 (Homo sapiens) (P06493 whole entry, looked up): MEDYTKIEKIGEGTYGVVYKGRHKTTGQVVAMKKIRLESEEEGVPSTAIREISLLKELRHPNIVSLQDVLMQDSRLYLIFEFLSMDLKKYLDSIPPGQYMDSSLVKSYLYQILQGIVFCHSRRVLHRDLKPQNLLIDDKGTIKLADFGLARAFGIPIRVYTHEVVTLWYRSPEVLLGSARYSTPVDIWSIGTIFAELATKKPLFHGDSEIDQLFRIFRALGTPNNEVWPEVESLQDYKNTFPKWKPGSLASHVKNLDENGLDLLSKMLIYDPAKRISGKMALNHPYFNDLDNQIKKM
Outline: (§2)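 Eurofins DiscoveRx diversity kinase panel run at 1 µM. Inhibition values are means of at least two independent experiments.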

[4] = biological target: T1, Cyclin-dependent kinase 2; assay: Inhibition of human CDK2 at 1 uM by kinome scan method relative to control; outline: as §2
[5] = AUC (0 to infinity) in ICR mouse at 3 mg/kg, ip and measured up to 24 hrs by TQ-S triple quadrupole mass spectrometric method; assay type: ADME, organism-based; parameters: route intraperitoneal, dose 3 mg/kg, time <=24; conditions: in vivo; outline: as §1
[6] = Cmax in ICR mouse at 3 mg/kg, ip and measured up to 24 hrs by TQ-S triple quadrupole mass spectrometric method; assay type: ADME, organism-based; parameters: route intraperitoneal, dose 3 mg/kg, time <=24; conditions: in vivo; outline: as §1
[7] = biological target: Bromodomain-containing protein 2 (Homo sapiens) (UniProt P25440); assay: Inhibition of His6-tagged BRD2 bromodomain 2 (unknown origin) expressed in Escherichia coli Bl21(DE3) cells at 1 uM incubated for 4 hrs by FP assay relative to control
Chain of Bromodomain-containing protein 2 (Homo sapiens) (P25440 whole entry, looked up): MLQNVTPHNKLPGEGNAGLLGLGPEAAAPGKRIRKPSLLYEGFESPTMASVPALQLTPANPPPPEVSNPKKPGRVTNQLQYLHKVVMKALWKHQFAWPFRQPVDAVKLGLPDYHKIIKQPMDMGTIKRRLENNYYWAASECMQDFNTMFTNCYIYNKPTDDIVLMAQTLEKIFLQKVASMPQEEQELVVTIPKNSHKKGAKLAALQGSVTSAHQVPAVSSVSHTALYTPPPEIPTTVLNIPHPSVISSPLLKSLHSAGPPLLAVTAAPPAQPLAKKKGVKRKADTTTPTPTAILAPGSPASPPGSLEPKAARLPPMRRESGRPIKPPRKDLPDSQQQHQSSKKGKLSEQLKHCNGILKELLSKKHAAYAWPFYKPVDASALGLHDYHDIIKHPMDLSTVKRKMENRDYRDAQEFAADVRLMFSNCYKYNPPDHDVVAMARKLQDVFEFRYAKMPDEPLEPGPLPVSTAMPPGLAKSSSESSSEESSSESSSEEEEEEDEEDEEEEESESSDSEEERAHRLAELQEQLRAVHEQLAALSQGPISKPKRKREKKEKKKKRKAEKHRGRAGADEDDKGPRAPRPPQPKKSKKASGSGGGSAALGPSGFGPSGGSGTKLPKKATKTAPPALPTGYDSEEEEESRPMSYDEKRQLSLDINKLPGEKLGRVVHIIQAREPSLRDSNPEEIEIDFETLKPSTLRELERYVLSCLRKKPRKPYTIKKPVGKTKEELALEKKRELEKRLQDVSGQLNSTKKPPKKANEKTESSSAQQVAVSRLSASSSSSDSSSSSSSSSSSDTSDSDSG
Outline: (§3)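 Fluorescence polarization. Purified bromodomain (His6 tag removed with TEV, size-exclusion purified) equilibrated with fluorescent ligand. Compound or DMSO (2‰ final) then added and left 4 h at room temperature in the dark. Anisotropy read at ex 485/em 530 nm. IC50 values are means of at least two independent experiments; single-point inhibition tested at the listed concentration.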

[8] = Tmax in ICR mouse at 3 mg/kg, ip and measured up to 24 hrs by TQ-S triple quadrupole mass spectrometric method; assay type: ADME, organism-based; conditions: in vivo; outline: as §1
[9] = biological target: Bromodomain-containing protein 2 (Homo sapiens) (UniProt P25440); assay: Inhibition of His6-tagged BRD2 bromodomain 1 (unknown origin) expressed in Escherichia coli Bl21(DE3) cells at 1 uM incubated for 4 hrs by FP assay relative to control; outline: as §3
[10] = biological target: T2, Cyclin-dependent kinase 9 (Homo sapiens, UniProt P50750); assay: Inhibition of CDK9 in human HCT-116 cells assessed as reduction in phosphorylation of AR protein expression at 50 to 500 nM after 24 hrs by Western blot analysis; assay type: cell-based; conditions: dose nM 50-500, time 24.0 hrs
T2 sequence (P50750 whole entry): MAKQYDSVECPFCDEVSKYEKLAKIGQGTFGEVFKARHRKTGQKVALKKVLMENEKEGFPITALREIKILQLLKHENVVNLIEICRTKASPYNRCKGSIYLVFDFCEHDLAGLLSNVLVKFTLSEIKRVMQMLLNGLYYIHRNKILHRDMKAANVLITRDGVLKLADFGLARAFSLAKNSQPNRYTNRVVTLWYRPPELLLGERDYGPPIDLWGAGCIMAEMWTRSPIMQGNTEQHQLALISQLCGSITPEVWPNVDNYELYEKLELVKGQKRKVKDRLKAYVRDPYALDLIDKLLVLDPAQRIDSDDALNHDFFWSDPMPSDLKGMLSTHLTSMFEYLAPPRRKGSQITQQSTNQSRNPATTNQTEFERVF
Outline: (§4)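 HCT-116 cells plated 24 h, then treated 24 h at 0, 50, 100, 250 or 500 nM. Lysates immunoblotted for p-AR and p-RNA Pol II CTD with GAPDH as loading control; bands quantified and normalized.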

[11] = AUC (0 to t) in ICR mouse at 3 mg/kg, ip and measured up to 24 hrs by TQ-S triple quadrupole mass spectrometric method; assay type: ADME, organism-based; parameters: route intraperitoneal, dose 3 mg/kg, time <=24; conditions: in vivo; outline: as §1
[12] = Elimination rate constant in ICR mouse at 3 mg/kg, ip and measured up to 24 hrs by TQ-S triple quadrupole mass spectrometric method; assay type: ADME, organism-based; conditions: in vivo; outline: as §1
[13] = biological target: T3, Bromodomain-containing protein 4 (Homo sapiens, UniProt O60885); assay: Inhibition of His6-tagged BRD4 bromodomain 1 (unknown origin) expressed in Escherichia coli Bl21(DE3) cells incubated for 4 hrs by FP assay; outline: as §3
[14] = biological target: T3, Bromodomain-containing protein 4; assay: Inhibition of His6-tagged BRD4 bromodomain 2 (unknown origin) expressed in Escherichia coli Bl21(DE3) cells at 1 uM incubated for 4 hrs by FP assay relative to control; outline: as §3
[15] = biological target: T2, Cyclin-dependent kinase 9; assay: Inhibition of human CDK9 by mobility shift assay relative to control
Outline: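 Recombinant CDK9 incubated with compound and CTD3 peptide substrate. Activity read by Caliper mobility-shift; Dinaciclib served as positive control. IC50 values are means of at least two independent experiments.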

[16] = biological target: T2, Cyclin-dependent kinase 9; assay: Inhibition of CDK9 in human HCT-116 cells assessed as reduction in phosphorylation of […] protein expression at 50 to 500 nM after 24 hrs by Western blot analysis; assay type: cell-based; conditions: dose nM 50-500, time 24.0 hrs; outline: as §4
Homo sapiens = organism: Homo sapiens; assay: Selectivity ratio of IC50 for inhibition of human CDK2 to IC50 for inhibition of human CDK9

half-life [1]: 28.8 min | pIC50 [2]: 6.77 | inhibition [3]: 90% | inhibition [4]: 90% | AUC(0-inf) [5]: 759 ng·h/mL | Cmax [6]: 1370 ng/mL | inhibition [7]: < 12% | Tmax [8]: 11.6 min | inhibition [9]: < 12% | inhibition [10]: Dose-dependent effect | AUC(0-t) at 24 h [11]: 757 ng·h/mL | k el at 24 h [12]: 0.000403 s⁻¹ | pIC50 [13]: 7.90 | inhibition [14]: < 12% | pIC50 [15]: 7.65 | inhibition [16]: Dose-dependent effect | Ratio IC50 (Homo sapiens): 8
SMILES: CC(C)N1c2cc(Nc3nccc(-c4cncc5ccccc45)n3)ccc2N(C)C(=O)[C@H]1C
